Assay results: ChEMBL document CHEMBL1138329, “Pharmacokinetic/pharmacodynamic model-guided identification of hypoxia-selective 1,2,4-benzotriazine 1,4-dioxides with antitumor activity: the role of extravascular transport” (J Med Chem, 2007)
pIC50: −log10 of the molar value.

How the values were obtained:
SiHa [1] = assay: Ratio of IC50 for SiHa cells under oxic conditions to hypoxic conditions after 4 hrs; assay type: functional, Homo sapiens
SiHa [2] = assay: Cytotoxicity against human SiHa cells under hypoxic conditions after 4 hrs; assay type: functional, cell-based
[3] = Cmax in CD1 mouse at 237 umol/kg, ip; assay type: ADME, organism-based; parameters: dose 237 umol/kg, route intraperitoneal; conditions: in vivo
How it was run: (§1)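 Single i.p. dose to CD-1 homozygous nude mice, drug as HCl salt in 0.9% saline, 5% DMSO/saline or lactate buffer (pH 4.0). Plasma total drug measured by HPLC at 75 or 100% of MTD (MTD from 1.33-fold dose steps, 6 mice). Noncompartmental analysis gave AUC, Cmax and t1/2.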

HT-29 [4] = assay: Effect on human HT29 cells under hypoxic conditions assessed as drug level causing 10% clonogenic survival; assay type: functional
How it was run: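 HT29 suspensions (1 or 2 × 10^6 cells/mL) in serum-free medium were stirred under 5% CO2/95% N2 for 90 min. Drug was added from deoxygenated DMSO stock at a level giving about 10% survival at 1 h, and samples were taken up to 3 h. Clonogenic survival (14 days, methylene blue) was fitted with the HPLC concentration–time data, and the 10% survival exposure was interpolated.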

[5] = AUC in CD1 mouse at 237 umol/kg, ip; assay type: ADME, organism-based; conditions: plasma; how it was run: as §1
[6] = Solubility in culture medium in presence of 5% fetal calf serum; assay type: physicochemical; conditions: culture medium with 5% fetal calf serum
HT-29 [7] = assay: Cytotoxicity against human HT29 cells under hypoxic conditions after 4 hrs; assay type: functional, cell-based; conditions: HT-29, 4 h
HT-29 [8] = assay: Ratio of IC50 for HT29 cells under oxic conditions to hypoxic conditions after 4 hrs; assay type: functional, Homo sapiens
[9] = Half life in CD1 mouse at 237 umol/kg, ip; assay type: ADME, organism-based; conditions: in vivo; how it was run: as §1
Mus musculus = assay: Toxicity in ip dosed CD1 mouse; assay type: organism-based; conditions: in vivo
How it was run: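 MTD in CD-1 homozygous nude mice after single i.p. doses (HCl salts in saline, 5% DMSO/saline or lactate buffer pH 4.0), escalated in 1.33-fold increments. MTD taken as the highest dose causing no death, no body weight loss >15% and no other severe morbidity in any of 6 mice.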

HT-29 [10] = assay: Antitumor activity against human HT29 cells implanted in CD1 mouse assessed as clonogenic survival at 1000 umol/kg, ip after 18 hrs relative to control; assay type: functional
How it was run: (§2)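 HT29 xenografts in CD-1 homozygous nude mice; single i.p. dose of drug alone, formulated as the HCl salt in 0.9% saline, 5% DMSO/saline or lactate buffer (pH 4.0). Tumors excised 18 h later, dissociated to single-cell suspensions and plated. Clonogens/g of tumor counted; surviving fraction = treated/control clonogens/g.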

HT-29 [11] = assay: Antitumor activity against human HT29 cells implanted in CD1 mouse at 1000 umol/kg, ip administered 5 mins after irradiation by excision assay relative to radiation alone; assay type: functional
How it was run: (§3)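 Hypoxic-cell excision assay in HT29 xenografts in CD-1 homozygous nude mice. Mice received 20 Gy γ radiation to sterilize oxic tumor cells, then a single i.p. drug dose (HCl salt in saline, 5% DMSO/saline or pH 4.0 lactate buffer) 5 min later. Tumors excised at 18 h and plated for clonogens/g. Log cell kill = log(clonogens/g, radiation only) − log(clonogens/g, radiation plus drug).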

[12] = Half life in CD1 mouse at 1000 umol/kg, ip; assay type: ADME, organism-based; conditions: in vivo; how it was run: as §1
[13] = AUC in CD1 mouse at 1000 umol/kg, ip; assay type: ADME, organism-based; conditions: plasma; how it was run: as §1
[14] = AUC in CD1 mouse at 133 umol/kg, ip; assay type: ADME, organism-based; conditions: plasma; how it was run: as §1
HT-29 [15] = assay: Antitumor activity against human HT29 cells implanted in CD1 mouse at 133 umol/kg, ip administered 5 mins after irradiation by excision assay relative to radiation alone; assay type: functional; how it was run: as §3
[16] = Cmax in CD1 mouse at 133 umol/kg, ip; assay type: ADME, organism-based; parameters: dose 133 umol/kg, route intraperitoneal; conditions: in vivo; how it was run: as §1
HT-29 [17] = assay: Diffusion coefficient, D in HT29 multicellular layers; assay type: ADME, cell-based; conditions: human
How it was run: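 HT29 multicellular layers were grown 3 days on collagen-coated Teflon membranes, equilibrated 60 min under 95% O2/5% CO2 at 37 °C, then placed in a diffusion chamber. Donor and receiver were sampled up to 5 h and assayed by HPLC. D came from fitting both profiles to a Fickian model with membrane and MCL in series, corrected by support-only Ds.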

HT-29 [18] = assay: Antitumor activity against human HT29 cells implanted in CD1 mouse assessed as clonogenic survival at 133 umol/kg, ip after 18 hrs relative to control; assay type: functional; how it was run: as §2
HT-29 [19] = assay: Antitumor activity against human HT29 cells implanted in CD1 mouse assessed as clonogenic survival at 562 umol/kg, ip after 18 hrs relative to control; assay type: functional; how it was run: as §2
[20] = Protein binding in mouse plasma by equilibrium dialysis; assay type: ADME, cell-free; conditions: read-out: PPB (converted)
HT-29 [21] = assay: Antitumor activity against human HT29 cells implanted in CD1 mouse at 562 umol/kg, ip administered 5 mins after irradiation by excision assay relative to radiation alone; assay type: functional; how it was run: as §3
[22] = Half life in CD1 mouse at 562 umol/kg, ip; assay type: ADME, organism-based; conditions: in vivo; how it was run: as §1
[23] = Cmax in CD1 mouse at 562 umol/kg, ip; assay type: ADME, organism-based; parameters: dose 562 umol/kg, route intraperitoneal; conditions: in vivo; how it was run: as §1
[24] = Half life in CD1 mouse at 421 umol/kg, ip; assay type: ADME, organism-based; conditions: in vivo; how it was run: as §1
[25] = Cmax in CD1 mouse at 421 umol/kg, ip; assay type: ADME, organism-based; parameters: dose 421 umol/kg, route intraperitoneal; conditions: in vivo; how it was run: as §1
[26] = AUC in CD1 mouse at 421 umol/kg, ip; assay type: ADME, organism-based; conditions: plasma; how it was run: as §1
[27] = AUC in CD1 mouse at 750 umol/kg, ip; assay type: ADME, organism-based; conditions: plasma; how it was run: as §1
HT-29 [28] = assay: Antitumor activity against human HT29 cells implanted in CD1 mouse assessed as clonogenic survival at 750 umol/kg, ip after 18 hrs relative to control; assay type: functional; how it was run: as §2
[29] = Cmax in CD1 mouse at 750 umol/kg, ip; assay type: ADME, organism-based; parameters: dose 750 umol/kg, route intraperitoneal; conditions: in vivo; how it was run: as §1
HT-29 [30] = assay: Antitumor activity against human HT29 cells implanted in CD1 mouse at 750 umol/kg, ip administered 5 mins after irradiation by excision assay relative to radiation alone; assay type: functional; how it was run: as §3
[31] = Half life in CD1 mouse at 750 umol/kg, ip; assay type: ADME, organism-based; conditions: in vivo; how it was run: as §1

## CCOc1ccc2c(c1)[n+]([O-])c(NCCN1CCCCC1)n[n+]2[O-]
SiHa [1]
  Ratio IC50: 169
SiHa [2]
  pIC50: 5.77
[3]
  Cmax: 9.8 µM
HT-29 [4]
  Activity: 36.3 µM·h
[5]
  AUC: 10.7 µM·h
[6]
  solubility: > 49 mM
HT-29 [7]
  pIC50: 5.66
HT-29 [8]
  Ratio IC50: 116
[9]
  half-life: 40.1 min
Mus musculus
  MTD: 316 µmol/kg

## CN(C)CCNc1n[n+]([O-])c2ccc(OCC3CC3)cc2[n+]1[O-]
SiHa [1]
  Ratio IC50: 101
SiHa [2]
  pIC50: 5.68
HT-29 [10]
  LCK: -0.14
HT-29 [11]
  LCK: -0.06
[12]
  half-life: 33.9 min
HT-29 [4]
  Activity: 45.1 µM·h
[13]
  AUC: 51.3 µM·h
[6]
  solubility: 43 mM
HT-29 [7]
  pIC50: 5.42
HT-29 [8]
  Ratio IC50: 35
Mus musculus
  MTD: 750 µM/g

## Nc1n[n+]([O-])c2ccccc2[n+]1[O-] [TIRAPAZAMINE]
[14]
  AUC: 49.2 µM·h
SiHa [2]
  pIC50: 5.60
HT-29 [15]
  LCK: 0.59
[16]
  Cmax: 61.7 µM
HT-29 [4]
  Activity: 24.3 µM·h
HT-29 [17]
  D: 4.04e-07 cm²/s
[6]
  solubility: 8.9 mM
HT-29 [7]
  pIC50: 5.29
HT-29 [18]
  LCK: 0.15
Mus musculus
  MTD: 178 µmol/kg

## Cc1ccc2c(c1)[n+]([O-])c(NCCN1CCCCC1)n[n+]2[O-]
SiHa [1]
  Ratio IC50: 75
SiHa [2]
  pIC50: 5.66
[3]
  Cmax: 14.9 µM
HT-29 [4]
  Activity: 9.4 µM·h
[5]
  AUC: 13.8 µM·h
HT-29 [17]
  D: 7.49e-07 cm²/s
[6]
  solubility: 45 mM
HT-29 [7]
  pIC50: 5.40
HT-29 [8]
  Ratio IC50: 58
[9]
  half-life: 16.6 min
Mus musculus
  MTD: 237 µmol/kg

## Cc1ccc2c(c1)[n+]([O-])c(NCCN(C)C)n[n+]2[O-]
HT-29 [19]
  LCK: 0.07
SiHa [1]
  Ratio IC50: 200
SiHa [2]
  pIC50: 5.96
[20]
  fraction unbound: 0.04
HT-29 [4]
  Activity: 6.3 µM·h
HT-29 [17]
  D: 3.99e-07 cm²/s
[6]
  solubility: > 51 mM
HT-29 [7]
  pIC50: 5.72
HT-29 [21]
  LCK: 1
HT-29 [8]
  Ratio IC50: 159
[22]
  half-life: 22.5 min
[23]
  Cmax: 104 µM
Mus musculus
  MTD: 562 µmol/kg

## Cc1ccc2c(c1)[n+]([O-])c(NCCN1C(C)CCCC1C)n[n+]2[O-] (stereo not drawn)
SiHa [1]
  Ratio IC50: 159
SiHa [2]
  pIC50: 6.10
HT-29 [4]
  Activity: 15.4 µM·h
HT-29 [17]
  D: 9.45e-07 cm²/s
[6]
  solubility: 48 mM
HT-29 [7]
  pIC50: 5.55
[24]
  half-life: 19.1 min
HT-29 [8]
  Ratio IC50: 126
[25]
  Cmax: 19.6 µM
[26]
  AUC: 18.3 µM·h
Mus musculus
  MTD: 421 µmol/kg

## CCc1ccc2c(c1)[n+]([O-])c(NCCCN1CCOCC1)n[n+]2[O-]
SiHa [1]
  Ratio IC50: 66
SiHa [2]
  pIC50: 5.25
[27]
  AUC: 94.8 µM·h
HT-29 [28]
  LCK: 0.13
[29]
  Cmax: 139 µM
HT-29 [4]
  Activity: 56.5 µM·h
HT-29 [30]
  LCK: 0.82
[6]
  solubility: 55 mM
HT-29 [7]
  pIC50: 4.98
HT-29 [8]
  Ratio IC50: >36
[31]
  half-life: 24.9 min
Mus musculus
  MTD: 1000 µmol/kg
